Assay results from ChEMBL document CHEMBL1132406, “Synthesis and structure-activity relationships of phenylenebis(methylene)-linked bis-azamacrocycles that inhibit HIV-1 and HIV-2 replication by antagonism of the chemokine receptor CXCR4” (J Med Chem, 1999).

These molecules were tested on Human immunodeficiency virus 1 (assay: Antiviral effective concentration for Inhibitory activity on HIV-1(IIIB) replication in MT-4 cells). Settings: Human immunodeficiency virus 1, MT4.
Assay type: functional, organism-based
How it was run: (§1)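 MT-4 cells infected at MOI 0.01 (100 × CCID50) with HIV-1 (IIIB) or HIV-2 (ROD) in presence of graded compound concentrations; antiviral and cytotoxicity run in parallel, CC50 on mock-infected cells. After 5 days of growth, viable cells counted by MTT colorimetry. EC50 = concentration protecting 50% of infected cells from cytopathicity; values averaged over several experiments.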
`c1cc(CN2CCCSCCSCCCNCC2)ccc1CN1CCCSCCSCCCNCC1` was tested, and the EC50 was > 6.84 µM. `c1cc(CN2CCCNCCOCCNCCC2)ccc1CN1CCCNCCOCCNCCC1` showed an EC50 of 4.49 µM. Molecule `c1cc2cc(c1)CNCCCN(Cc1ccc(CN3CCCNCc4cccc(c4)CNCCC3)cc1)CCCNC2` has an EC50 of 7.96 µM. Work on `c1cc2nc(c1)CCNCCN(Cc1ccc(CN3CCNCCc4cccc(n4)CCNCC3)cc1)CCNCC2` yielded an EC50 of 0.0008 µM. `c1cc2nc(c1)CCNCCCN(Cc1ccc(CN3CCCNCCc4cccc(n4)CCNCCC3)cc1)CCCNCC2` gave an EC50 of 0.421 µM. `Clc1cc2nc(c1)CNCCCN(Cc1ccc(CN3CCCNCc4cc(Cl)cc(n4)CNCCC3)cc1)CCCNC2` gave an EC50 of 0.751 µM. In the case of `c1cc(CN2CCCOCCOCCCNCC2)ccc1CN1CCCOCCOCCCNCC1`, the EC50 is reported as > 363 µM. Work on `Oc1cc2nc(c1)CNCCCN(Cc1ccc(CN3CCCNCc4cc(O)cc(n4)CNCCC3)cc1)CCCNC2` yielded an EC50 of 174 µM. Molecule `c1ccc(-c2cc3nc(c2)CNCCCN(Cc2ccc(CN4CCCNCc5cc(-c6ccccc6)cc(n5)CNCCC4)cc2)CCCNC3)cc1` has an EC50 of 1.75 µM. `c1cc(CN2CCCNCc3cncc(n3)CNCCC2)ccc1CN1CCCNCc2cncc(n2)CNCCC1` was tested, and the EC50 was 30.9 µM. `COc1cc2nc(c1)CNCCCN(Cc1ccc(CN3CCCNCc4cc(OC)cc(n4)CNCCC3)cc1)CCCNC2` was tested, and the EC50 was 3.1 µM. `c1cc2nc(c1)CNCCCN(Cc1ccc(CN3CCCNCc4cccc(n4)CNCCC3)cc1)CCCNC2` gave an EC50 of 0.534 µM. In the case of `c1cc(CN2CCCNCCCCCNCCC2)ccc1CN1CCCNCCCCCNCCC1`, the EC50 is reported as 9.61 µM. In the case of `c1cc(CN2CCNCc3cccc(n3)CNCC2)cc(CN2CCNCc3cccc(n3)CNCC2)c1`, the EC50 is reported as 0.0971 µM. Work on `c1cc2nc(c1)CNCCN(Cc1ccc(CN3CCNCc4cccc(n4)CNCC3)cc1)CCNC2` yielded an EC50 of 0.524 µM. In the case of `c1cc(CN2CCCNCCNCCNCCC2)ccc1CN1CCCNCCNCCNCCC1`, the EC50 is reported as 0.0337 µM.

The molecules below were run on Human immunodeficiency virus 2 (assay: Antiviral effective concentration for Inhibitory activity on HIV-2(ROD) replication in MT-4 cells). Settings: Human immunodeficiency virus 2, MT4.
Assay type: functional, organism-based
How it was run: as §1
In the case of `c1cc(CN2CCCSCCSCCCNCC2)ccc1CN1CCCSCCSCCCNCC1`, the EC50 is reported as > 6.84 µM. Work on `c1cc2nc(c1)CCNCCN(Cc1ccc(CN3CCNCCc4cccc(n4)CCNCC3)cc1)CCNCC2` yielded an EC50 of 0.0016 µM. In the case of `c1cc2nc(c1)CCNCCCN(Cc1ccc(CN3CCCNCCc4cccc(n4)CCNCCC3)cc1)CCCNCC2`, the EC50 is reported as 1.21 µM. `Clc1cc2nc(c1)CNCCCN(Cc1ccc(CN3CCCNCc4cc(Cl)cc(n4)CNCCC3)cc1)CCCNC2` gave an EC50 of 0.759 µM. For `c1cc(CN2CCCOCCOCCCNCC2)ccc1CN1CCCOCCOCCCNCC1`, the EC50 was > 363 µM. `Oc1cc2nc(c1)CNCCCN(Cc1ccc(CN3CCCNCc4cc(O)cc(n4)CNCCC3)cc1)CCCNC2` showed an EC50 of 200 µM. In the case of `c1cc(CN2CCCNCc3cncc(n3)CNCCC2)ccc1CN1CCCNCc2cncc(n2)CNCCC1`, the EC50 is reported as 20.7 µM. For `COc1cc2nc(c1)CNCCCN(Cc1ccc(CN3CCCNCc4cc(OC)cc(n4)CNCCC3)cc1)CCCNC2`, the EC50 was 8.46 µM. For `c1cc(CN2CCNCc3cccc(n3)CNCC2)cc(CN2CCNCc3cccc(n3)CNCC2)c1`, the EC50 was 0.0025 µM. In the case of `c1cc2nc(c1)CNCCN(Cc1ccc(CN3CCNCc4cccc(n4)CNCC3)cc1)CCNC2`, the EC50 is reported as 0.127 µM. For `c1cc(CN2CCCNCCNCCNCCC2)ccc1CN1CCCNCCNCCNCCC1`, the EC50 was 0.0422 µM.

These molecules were tested on MT4 (assay: 50% cytotoxic concentration was tested against HIV infected MT-4 cells). Settings: Homo sapiens, in the assay text read “mock-infected” for “HIV infected”.
Assay type: functional
How it was run: as §1
In the case of `c1cc(CN2CCCSCCSCCCNCC2)ccc1CN1CCCSCCSCCCNCC1`, the CC50 is reported as 6.8 µM. For `c1cc(CN2CCCNCCNCCCNCC2)ccc1CN1CCCNCCNCCCNCC1`, the CC50 was > 421 µM. For `c1cc(CN2CCCNCCOCCNCCC2)ccc1CN1CCCNCCOCCNCCC1`, the CC50 was > 244 µM. `c1cc2cc(c1)CNCCCN(Cc1ccc(CN3CCCNCc4cccc(c4)CNCCC3)cc1)CCCNC2` was tested, and the CC50 was 133 µM. Molecule `c1cc2nc(c1)CCNCCN(Cc1ccc(CN3CCNCCc4cccc(n4)CCNCC3)cc1)CCNCC2` has a CC50 of 194 µM. Molecule `c1cc2nc(c1)CCNCCCN(Cc1ccc(CN3CCCNCCc4cccc(n4)CCNCCC3)cc1)CCCNCC2` has a CC50 of 142 µM. Work on `Clc1cc2nc(c1)CNCCCN(Cc1ccc(CN3CCCNCc4cc(Cl)cc(n4)CNCCC3)cc1)CCCNC2` yielded a CC50 of 17.8 µM. In the case of `c1cc(CN2CCCOCCOCCCNCC2)ccc1CN1CCCOCCOCCCNCC1`, the CC50 is reported as > 363 µM. With `Oc1cc2nc(c1)CNCCCN(Cc1ccc(CN3CCCNCc4cc(O)cc(n4)CNCCC3)cc1)CCCNC2` the CC50 was 200 µM. Work on `c1ccc(-c2cc3nc(c2)CNCCCN(Cc2ccc(CN4CCCNCc5cc(-c6ccccc6)cc(n5)CNCCC4)cc2)CCCNC3)cc1` yielded a CC50 of 19.3 µM. With `c1cc(CN2CCCNCc3cncc(n3)CNCCC2)ccc1CN1CCCNCc2cncc(n2)CNCCC1` the CC50 was 209 µM. `COc1cc2nc(c1)CNCCCN(Cc1ccc(CN3CCCNCc4cc(OC)cc(n4)CNCCC3)cc1)CCCNC2` showed a CC50 of 216 µM. Molecule `c1cc2nc(c1)CNCCCN(Cc1ccc(CN3CCCNCc4cccc(n4)CNCCC3)cc1)CCCNC2` has a CC50 of 199 µM. With `c1cc(CN2CCCNCCCCCNCCC2)ccc1CN1CCCNCCCCCNCCC1` the CC50 was 133 µM. Work on `c1cc(CN2CCNCc3cccc(n3)CNCC2)cc(CN2CCNCc3cccc(n3)CNCC2)c1` yielded a CC50 of 30 µM. Molecule `c1cc2nc(c1)CNCCN(Cc1ccc(CN3CCNCc4cccc(n4)CNCC3)cc1)CCNC2` has a CC50 of 8.5 µM. With `c1cc(CN2CCCNCCNCCNCCC2)ccc1CN1CCCNCCNCCNCCC1` the CC50 was > 421 µM.

Each molecule was assayed against C-X-C chemokine receptor type 4 (Homo sapiens, UniProt P61073) (assay: Inhibitory activity against CXCR4-specific monoclonal antibody 12G5 (mAb-12G5) binding to human chemokinin receptor CXCR4 in lymphocytic SUP-T1 cells). Settings: not given.
C-X-C chemokine receptor type 4, sequence (P61073 whole entry): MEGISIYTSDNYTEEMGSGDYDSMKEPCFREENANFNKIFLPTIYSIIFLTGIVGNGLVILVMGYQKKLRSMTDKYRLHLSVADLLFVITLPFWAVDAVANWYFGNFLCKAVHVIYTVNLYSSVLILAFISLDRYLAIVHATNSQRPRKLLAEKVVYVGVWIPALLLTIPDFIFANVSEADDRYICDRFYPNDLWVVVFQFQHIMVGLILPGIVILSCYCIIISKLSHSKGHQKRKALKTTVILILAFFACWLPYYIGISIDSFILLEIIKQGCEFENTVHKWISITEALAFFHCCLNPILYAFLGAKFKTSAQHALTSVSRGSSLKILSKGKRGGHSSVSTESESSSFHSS
Assay type: cell-based
How it was run: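 SUP-T1 cells preincubated with compound or PBS 15 min at room temperature, washed, then exposed to CXCR4 mAb 12G5 for 30 min, washed, stained with FITC goat anti-mouse antibody for 30 min at room temperature. Flow cytometry measured percent positive cells and MFI; inhibition derived from MFI, IC50 calculated.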
In the case of `c1cc(CN2CCCSCCSCCCNCC2)ccc1CN1CCCSCCSCCCNCC1`, the IC50 is reported as > 35 µM. `c1cc2nc(c1)CCNCCN(Cc1ccc(CN3CCNCCc4cccc(n4)CCNCC3)cc1)CCNCC2` gave an IC50 of 0.001 µM. With `Clc1cc2nc(c1)CNCCCN(Cc1ccc(CN3CCCNCc4cc(Cl)cc(n4)CNCCC3)cc1)CCCNC2` the IC50 was 5.74 µM. `c1cc(CN2CCCOCCOCCCNCC2)ccc1CN1CCCOCCOCCCNCC1` was tested, and the IC50 was > 35 µM. For `Oc1cc2nc(c1)CNCCCN(Cc1ccc(CN3CCCNCc4cc(O)cc(n4)CNCCC3)cc1)CCCNC2`, the IC50 was > 35 µM. With `c1cc(CN2CCCNCc3cncc(n3)CNCCC2)ccc1CN1CCCNCc2cncc(n2)CNCCC1` the IC50 was > 35 µM. For `c1cc(CN2CCCNCCCCCNCCC2)ccc1CN1CCCNCCCCCNCCC1`, the IC50 was > 35 µM. For `c1cc2nc(c1)CNCCN(Cc1ccc(CN3CCNCc4cccc(n4)CNCC3)cc1)CCNC2`, the IC50 was 4.36 µM. In the case of `c1cc(CN2CCCNCCNCCNCCC2)ccc1CN1CCCNCCNCCNCCC1`, the IC50 is reported as 0.067 µM.
